Screening data from PubChem.
KCNK3 block: human KCNK3 channel inhibition, primary screen | AID 602410 | 340,000 tested, 0.84% active | CHO-KCNK3 thallium flux, FluxOR fluorescence; hits give low values | B-score at 10 µM;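 active = B-score under library mean minus 4 SD, starting fluorescence ratio at most library mean plus 5 SD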;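 also: more negative B-score means stronger inhibition of thallium flux through KCNK3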
KCNQ1 block: blocks the human KCNQ1 potassium channel; B-score at 10 µM; CHO-K1 KCNQ1, FluxOR thallium flux fluorescence; hits give high values; P51787; 310,000 tested, 1.3% active; AID 2642;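 active = compounds whose thallium flux B-score, printed positive for inhibition, exceeds three library SD while starting fluorescence stays within three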;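 also: channel opened by potassium depolarization with thallium stimulus after 20 min compound exposure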
KCNK9 inh: inhibitors of human KCNK9 two-pore domain potassium channel; Q9NPC2; HEK293 KCNK9, FluxOR thallium flux fluorescence; hits give low values; B-score at 10 µM; 310,000 tested, 1.2% active; AID 488922;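 active = ratio B-score over 3 SD below the library mean, with starting fluorescence within 5 SD of its mean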;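 also: negative B-score means less thallium flux so channel inhibition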
Target sequence (Q9NPC2 whole entry, looked up, the tested form may be a part): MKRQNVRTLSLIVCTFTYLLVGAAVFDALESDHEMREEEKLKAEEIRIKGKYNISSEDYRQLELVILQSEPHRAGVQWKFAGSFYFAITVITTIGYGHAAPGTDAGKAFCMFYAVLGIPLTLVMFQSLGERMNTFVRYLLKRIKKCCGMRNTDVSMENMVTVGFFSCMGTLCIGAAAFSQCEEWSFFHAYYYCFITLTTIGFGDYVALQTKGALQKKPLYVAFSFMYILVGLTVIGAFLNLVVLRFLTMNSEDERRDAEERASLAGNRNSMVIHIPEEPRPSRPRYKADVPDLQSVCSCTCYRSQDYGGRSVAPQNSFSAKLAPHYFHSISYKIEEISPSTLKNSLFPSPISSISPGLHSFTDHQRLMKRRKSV
Kir21 block: inhibitors of mouse Kir2.1 inward-rectifier potassium channel; HEK293-Kir2.1, FluxOR thallium flux fluorescence; hits give low values; B-score at 10 µM; 310,000 tested, 0.85% active;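 active = fluorescence ratio B-score at or below minus 3 SD of library scores, with starting-brightness B-score within 2 SD, cut at about -4.2 in these data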;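 also: channel flux triggered by added potassium and thallium sulfate stimulus; B-score of peak minus minimum fluorescence over baseline after thallium stimulus; more negative B-score means stronger Kir2.1 block with less thallium influx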
KCNQ1 act: human KCNQ1 channel potentiation or activation. B-score at 10 µM. P51787. 310,000 tested, 0.35% active. CHO-K1 KCNQ1, thallium flux FluxOR fluorescence; hits give high values;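 active = fluorescence ratio B-score, a plate-corrected score, at least three library SD, with initial intensity B-score within 5 SD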
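Doses: Single concentration per compound, DMSO matched to controls | Test system: KCNQ1-transfected CHO-K1 cells | Timing: 90 min dye loading and 20 min compound exposure, both at room temperature | Measured by: Kinetic FluxOR thallium fluorescence, 10-s 1-Hz baseline, 110-s post-stimulus read | Medium: Assay buffer with matched DMSO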
hERG rescue: shields human hERG channel from block by proarrhythmic agents. activation (rescue from dofetilide block), less the hit threshold, % at 10 µM. 310,000 tested, 0.51% active. AID 1511. CHO-hERG, FluxOR thallium flux, dofetilide IC70 present;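 active = activation above the mean of controls blocked by dofetilide plus 5 SD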;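 also: thallium influx through hERG after potassium depolarization seen as dye fluorescence rise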
KCNK9 block conf: confirmation of human KCNK9 potassium channel inhibitors; shares compounds with KCNK9 inh; HEK293 KCNK9 cells, FluxOR thallium flux fluorescence; inhibition, % at 10 µM; 4,900 tested, 43% active;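 active = thallium signal inhibited by more than 5 SD of the compound-free buffer control wells, on both duplicate plates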;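 also: 0% = assay buffer control wells without compound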
Kir21 sel: tests whether KCNK9 modulators also affect mouse Kir2.1. Kir2.1 cells, FluxOR thallium flux fluorescence. 4,900 tested, 4% active. inhibition, % at 10 µM. shares compounds with KCNK9 inh. AID 492993;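 active = thallium signal drop more than 5 SD beyond the mean of the no-compound control wells, seen in both duplicate plates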;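 also: signal is fluorescence rise after thallium addition divided by baseline fluorescence; plate controls were assay buffer only for no effect and full block by chlorpromazine control for full effect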
HEK293 Tl ctr: second counter-screen for KCNK9 modulators: effect in non-induced cells | AID 492997 | non-induced KCNK9-HEK293, FluxOR thallium flux | inhibition, % at 10 µM | 4,900 tested, 40% active | shares compounds with KCNK9 inh;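 active = thallium signal drop beyond 5 SD of the untreated control mean, on both duplicate plates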;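 also: plate controls were buffer only IC0 wells for no effect and SID17386958 at its maximal inhibitory level for full effect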
* marks the source's active call; other numbers are inactive results; i = inactive; nt = no result given. This is a sample that favours compounds with a hit; in the whole collection about 3.7% have one here.

SMILES	KCNK3 block	KCNQ1 block	KCNK9 inh	Kir21 block	KCNQ1 act	hERG rescue	KCNK9 block conf	Kir21 sel	HEK293 Tl ctr
Cc1cccc[n+]1CCCCCCCCCC[n+]1ccccc1C	i	i	i	0.12	i	-9.6	nt	nt	nt
Cc1cc(Br)cc(Cl)c1OC(=O)c1ccncc1	i	i	i	1.39	i	-12.2	nt	nt	nt
CN(C)CC/C=C1/c2cc(F)ccc2Sc2ccc(Cl)cc21	i	i	i	-8.48*	i	-7.3	i	i	i
Cc1ccc(CNC(=O)C2CCCN2C(=O)Nc2ccccc2)cc1 (stereo unspecified)	i	i	i	-0.93	i	0.0	nt	nt	nt
Cc1ccc(C)c(NC(=O)COC(=O)COc2cccc3c2OC(C)(C)C3)c1	i	i	i	0.01	i	-13.6	nt	nt	nt
CN(Cc1ccccc1)C(NC(=O)c1ccccc1)C(Cl)(Cl)Cl (stereo unspecified)	i	i	i	0.04	i	-5.6	i	i	41.0%*
CCOC(=O)C1CCCN(S(=O)(=O)c2ccc3c(c2)N(C(C)=O)CCO3)C1 (stereo unspecified)	i	i	i	-0.17	i	-8.5	nt	nt	nt
O=C(Nc1nnc(-c2ccc3c(c2)CCCC3)o1)c1c(F)cccc1F	i	i	i	-1.57	i	-11.1	nt	nt	nt
COc1cccc(C(=O)OCCN2CCCCC2)c1	i	i	i	-1.11	i	-8.4	i	i	i
CC(C)CN(CCOc1cccc(N2C(=O)C3=C(CCCC3)C2=O)c1)CC(C)C	i	i	i	0.31	i	-9.5	i	i	i
OC(COC(c1ccc(Cl)cc1)c1ccc(Cl)cc1)CN1CCc2ccccc2C1 (stereo unspecified)	i	i	-15.7*	-0.39	i	-22.9	57.5%*	i	38.0%*
S=C(c1cn(Cc2ccc(Br)cc2)c2ccccc12)N1CCOCC1	i	i	-10.3*	-0.4	i	-15.9	34.5%*	i	39.5%*
CCC(C(=O)Nc1ccncc1)c1ccccc1 (stereo unspecified)	i	i	i	-0.42	i	-6.7	nt	nt	nt
CC(=O)c1cnn(-c2nc3c(C)cccc3s2)c1C	i	i	i	2.57	i	-8.1	i	i	i
O=C(CN1CCN(c2ccc(Cl)cc2)CC1)Nc1cccc(F)c1	i	i	i	-0.39	i	-8.1	nt	nt	nt
COc1ccc(C(=O)C2CCCN(C(=O)c3cc(C(C)C)no3)C2)cc1F (stereo unspecified)	i	i	i	-0.01	i	-5.2	i	i	i
CC(=O)Nc1cccc(NC(=O)c2cccc(S(=O)(=O)N3CCN(Cc4ccccc4)CC3)c2)c1	i	i	i	0.07	i	-10.6	nt	nt	nt
Cc1ccc(S(=O)(=O)N2CCOCC2)cc1C(=O)Nc1ccc2c(c1)OCCO2	i	nt	nt	nt	nt	nt	nt	nt	nt
Cc1cc(C)c2nc(NNC(=O)c3ccc(S(=O)(=O)N4CC(C)CC(C)C4)cc3)sc2c1 (stereo unspecified)	i	i	i	-1.38	i	-11.5	i	i	i
COc1cccc(OCCCOc2ccc([N+](=O)[O-])cc2Cl)c1	i	i	i	-1.12	i	-6.0	nt	nt	nt
Cc1ccc(C(=O)NC(=S)NNC(=O)c2ccccc2O)cc1	i	i	i	-0.33	i	-11.5	nt	nt	nt
CCOC(=O)c1c(NC(=O)CSc2nnc(Cc3ccccc3)o2)sc(C)c1C	i	i	i	-1.74	i	-5.8	i	i	i
Cc1ccc(NC(=S)N(CCN(C)C)C(C)c2ccco2)cc1Cl (stereo unspecified)	i	i	i	1.21	i	-6.6	nt	nt	nt
Cc1nn(C)c(C)c1NC(=O)COc1ccc(Cl)cc1Br	i	nt	nt	nt	nt	nt	nt	nt	nt
O=C(/C=C/c1c(F)cccc1Cl)N1CCOCC1	i	i	i	-0.12	i	-5.8	nt	nt	nt
SMILES	KCNK3 block	KCNQ1 block	KCNK9 inh	Kir21 block	KCNQ1 act	hERG rescue	KCNK9 block conf	Kir21 sel	HEK293 Tl ctr
COc1ccc(NC(=O)CSc2nnc(-c3ccc(F)cc3)o2)cn1	i	nt	nt	nt	nt	nt	nt	nt	nt
CCCCCCCC[n+]1cccc2c3ccccc3ccc21	i	9*	-14*	-10.6*	i	-24.6	62.0%*	86.0%*	i
Cc1cccc2sc(NNC(=O)c3ccc(S(=O)(=O)N4CC(C)CC(C)C4)cc3)nc12 (stereo unspecified)	i	6*	i	1.28	i	-4.5	i	i	i
CCOc1ccc(CN(C)Cc2cc(=O)oc3c(C)c(C)ccc23)cc1OC	i	nt	nt	nt	nt	nt	nt	nt	nt
COc1ccc(OCc2cc(C(=O)N3CCN(C4CCCC4)CC3)no2)c(Cl)c1	i	i	i	0.66	i	-14.0	i	i	i
Cc1ccc2c(c1)C1CN(C)CCC1N2C(=O)COc1ccccc1F (stereo unspecified)	i	i	i	-0.21	i	-19.3	nt	nt	nt
COc1ccc(CN2CCCC(C(=O)c3ccc(SC)cc3)C2)cc1Cn1cccn1 (stereo unspecified)	i	i	i	-1.77	i	-16.1	i	i	i
CC(=O)c1nn(-c2ccc(C(F)(F)F)cc2)c(=O)[nH]c1=O	i	i	i	-2.28	i	-0.2	nt	nt	nt
Cc1ccc(C23CC4CC(CC(CC(=O)N5CCOCC5)(C4)C2)C3)cc1	i	i	i	-0.7	i	-15.7	i	i	i
CN1CCN(C2=Cc3cc(Cl)ccc3Sc3cc(F)ccc32)CC1	i	i	i	-1.59	i	-31.3	nt	nt	nt
COc1cccc(C(=O)NCCSCc2c(F)cccc2Cl)c1	i	i	i	1.55	i	-8.5	nt	nt	nt
CCOc1ccc(Cl)cc1S(=O)(=O)N1CCC(C(=O)NCc2cccnc2)CC1	i	i	i	-1.65	i	-7.1	nt	nt	nt
